Where two headings read alike, the source gives them in different places.
How the values were obtained:
[1] = assay type: in vivo, human
[2] = Safety and tolerability assessments in the hepatic impairment study; assay type: in vivo, human; conditions: Single 15-mg dose
Summary of the method: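 Open-label, single-dose study in subjects with mild or moderate hepatic impairment (Child-Pugh) and normal-function controls. Subjects were confined from the day before dosing and given the oral extended-release test compound after a 10-hour fast, then fasted 4 h post-dose. Adverse events, hematology, blood chemistry, vital signs, ECGs and physical exams were monitored. Treatment-emergent events were tabulated per hepatic group by MedDRA class and term.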

[3] = Over the range of IR and ER doses evaluated in clinical studies; cited from earlier work
[4] = cited from earlier work
cytochrome P450 (CYP) 3A = conditions: cited from earlier work
[5] = cited from earlier work; remark: listed apart in the source
[6] = cited from earlier work; remark: listed apart in the source
plasma proteins = conditions: ref data on file at AbbVie; cited from earlier work
[7] = cited from earlier work; remark: listed apart in the source
JAK 1 = conditions: cited from earlier work
JAK 2 = conditions: cited from earlier work
JAK 3 = conditions: cited from earlier work
Tyk2 = conditions: cited from earlier work
[8] = Moderate hepatic impairment (outlier excluded)
[9] = Subjects with mild and moderate hepatic impairment
[10] = IR formulation, relative to upadacitinib alone

With `CC[C@@H]1CN(C(=O)NCC(F)(F)F)C[C@@H]1c1cnc2cnc3[nH]ccc3n12` [upadacitinib] the “AUC lower compared with mean AUC in subjects with normal hepatic function” value ([1]; 1 subject in the moderate hepatic impairment group (excluded from analyses)) was “approximately 70%”, the “Plasma concentration at 120 hours” value ([1]; All subjects and all groups, lower limit of quantitation 0.05 ng/mL) was “below the assay limit of quantification” and the “AUC central value higher compared with normal hepatic function” value ([1]; Mild hepatic impairment) was 28%. For the same compound, the “Cmax central value compared with normal hepatic function” value ([1]; Mild hepatic impairment) was “similar”, the “β (terminal-phase elimination rate constant) versus normal hepatic function” value ([1]; Mild hepatic impairment, ANCOVA) was “no statistically significant difference” and the “AUC central value higher compared with normal hepatic function” value [1, 8] was 24%. The “Cmax central value higher compared with normal hepatic function” value [1, 8] was 43%, the “Increase in upadacitinib exposure, AUC” value [1, 9] was less than 30% and the “Increase in upadacitinib exposure, Cmax” value [1, 9] was less than 45%. The “Changes in vital signs or hematology measurements” value [2] was “No clinically significant changes”, the Tolerability ([2]; all subjects) was “well tolerated” and the “Plasma exposure dose and time dependence” value [3] was “approximately dose proportional and time independent”. The “Dose eliminated unchanged in urine” value ([4]; IR dose) was “Approximately 20%”, the “Dose eliminated in urine and feces as metabolites” value ([4]; ref data on file at AbbVie) was “approximately 30%” and the “Substrate status for cytochrome P450 (CYP) 3A” value (cytochrome P450 (CYP) 3A; Evaluated in phase 1 drug-interaction study with ketoconazole) was “nonsensitive substrate”. For the same compound, the “Increase in plasma AUC with coadministration of ketoconazole” value (cytochrome P450 (CYP) 3A; [10]) was 75%, the “Increase in plasma Cmax with coadministration of ketoconazole” value (cytochrome P450 (CYP) 3A; [10]) was 70% and the “Increase in upadacitinib exposure with a high-fat meal” value [5] was “Approximately 20%”. For the same compound, the “AUC higher compared with normal renal function” value ([6]; Mild renal impairment) was 18%, the “Cmax compared with normal renal function” value ([6]; Mild, moderate and severe renal impairment) was “similar” and the “AUC higher compared with normal renal function” value ([6]; Moderate renal impairment) was 33%. For the same compound, the “AUC higher compared with normal renal function” value ([6]; Severe renal impairment) was 44%, the Plasma protein binding (plasma proteins) was “not extensively bound to plasma proteins” and the “Impact of baseline AST, ALT and bilirubin on upadacitinib exposure” value ([7]; Phase 1 to 3 studies, healthy subjects and subjects with RA) was “no impact”. The “Correlation of CYP2D6 metabolic phenotype with upadacitinib clearance” value [7] was “not correlated”, the “Effect of age, weight, sex, race and ethnicity on upadacitinib exposure” value [7] was “no clinically relevant effect” and the “Inhibition of JAK 1” value (JAK 1) was “potently inhibits”. The “Potency against JAK 2 compared with JAK 1” value (JAK 2) was “less potent”, the “Potency against JAK 3 compared with JAK 1” value (JAK 3) was “less potent” and the “Potency against Tyk2 compared with JAK 1” value (Tyk2) was “less potent”.

Reference: article PMC6766976 (Journal of Clinical Pharmacology, 2019)
